From paper PMC5766324 (Pain, 2015)
Where a SMILES comes first, the peptide text is derived from it. The star is where a group is joined. Myristoyl = CCCCCCCCCCCCCC(=O)*

Tests used:
[1] = tested on: Ca2+ currents in sensory neurons; conditions: cited from earlier work
[2] = cited from earlier work
[3] = i.c.v. dosing; previous studies; cited from earlier work
CRMP2 = CRMP2 (Homo sapiens, UniProt Q16555); test: CRMP2 oligomerization, glutaraldehyde cross-linking and silver-stained SDS-PAGE; type: biochemical; conditions: 20 μM peptide, 1 mM glutaraldehyde; n = 3
Summary of the method: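 Bacterially expressed recombinant CRMP2, purified by affinity, anion-exchange and size-exclusion chromatography. About 4.6 μM CRMP2 was preincubated in 100 mM HEPES pH 7.3, 50 mM NaCl, with or without 20 μM peptide, for 15 min at room temperature. Glutaraldehyde (0.1, 1 or 10 mM) was added for 30 min. The reaction was stopped with loading dye and heat, and oligomers were resolved by SDS-PAGE with silver staining.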

CRMP2 phosphorylation = test: Western blot of phospho-CRMP2 in peptide-treated DRG; type: cell-based, rat; conditions: 20 μM peptide, 2 hours, n = 3–6 wells
[4] = tested on: Na+ currents, catecholamine A differentiated cell line; conditions: chronic application, 20 μM overnight; n = 5 to 8 cells
[5] = Paw incision model of postoperative pain; type: in vivo, rat
Summary of the method: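 Male Sprague-Dawley rats received a plantar incision of the left hind paw under isoflurane. After 24 h of recovery, peptide or vehicle was given spinally. Thermal withdrawal latency (lift or lick; 30-s cutoff) and tactile withdrawal thresholds were measured every 15 min for the first hour, then every 30 min for 4 h.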

[6] = tested on: small-diameter DRG neurons; test: Current clamp, excitability of small-diameter DRG neurons; type: cell-based, rat; conditions: step of depolarizing current; n = 4 to 6 cells; P < 0.001
Summary of the method: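 Whole-cell current clamp of acutely dissociated small-diameter DRG neurons at ~23°C. Pipette solution (mM): 140 KCl, 10 NaCl, 1 MgCl2, 1 EGTA, 10 HEPES pH 7.2, 1 ATP-Mg. Cells were held at resting potential (−40 to −62 mV). A 1-s depolarizing current step was set to evoke 6–10 APs under control, and APs were counted before and after adding peptide to the bath. Signals were filtered at 5 kHz and […].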

[7] = Carrageenan-induced thermal hypersensitivity; type: in vivo, rat; conditions: 20 μg/5 μL i.t., 3 hours after carrageenan; tat-CBD3 at 90, 120, 210, 240, 300 minutes; myr-tat-CBD3 at 15, 60, 90, 120, 180 minutes; n = 5–6
CaV2.2 = test: Immunocytochemistry, confocal colocalization of CaV2.2 and CRMP2 in DRG; type: cell-based, rat; conditions: 20 μM peptide
Summary of the method: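 DRG cultures were grown on poly-D-lysine coverslips in DMEM/F12 with 10% FBS, 5-FDU and uridine at 37°C, 5% CO2. Cells were exposed to vehicle or 20 μM peptide for 5 min, 20 min, 2 h or 48 h, then fixed (4% paraformaldehyde/4% sucrose, 20 min), permeabilized (0.1% Triton X-100) and blocked (3% BSA). Anti-CaV2.2 and anti-CRMP2 were applied overnight at 4°C. Confocal images were background-subtracted, and Pearson and Manders coefficients were computed from raw data.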

[8] = tested on: Ca2+ currents in sensory neurons; test: Whole-cell voltage clamp, Ca2+ currents in sensory neurons; type: cell-based, rat
Rotarod performance test = type: in vivo, rat; conditions: 20 μg/5 μL i.t.; cutoff 180 seconds; n = 5 to 6
[9] = target: N-type voltage-gated calcium channel (CaV2.2) (rat (endogenous in spinal cord)) (UniProt Q02294); test: pull-down
N-type voltage-gated calcium channel (CaV2.2) (rat (endogenous in spinal cord)), sequence (Q02294 whole entry): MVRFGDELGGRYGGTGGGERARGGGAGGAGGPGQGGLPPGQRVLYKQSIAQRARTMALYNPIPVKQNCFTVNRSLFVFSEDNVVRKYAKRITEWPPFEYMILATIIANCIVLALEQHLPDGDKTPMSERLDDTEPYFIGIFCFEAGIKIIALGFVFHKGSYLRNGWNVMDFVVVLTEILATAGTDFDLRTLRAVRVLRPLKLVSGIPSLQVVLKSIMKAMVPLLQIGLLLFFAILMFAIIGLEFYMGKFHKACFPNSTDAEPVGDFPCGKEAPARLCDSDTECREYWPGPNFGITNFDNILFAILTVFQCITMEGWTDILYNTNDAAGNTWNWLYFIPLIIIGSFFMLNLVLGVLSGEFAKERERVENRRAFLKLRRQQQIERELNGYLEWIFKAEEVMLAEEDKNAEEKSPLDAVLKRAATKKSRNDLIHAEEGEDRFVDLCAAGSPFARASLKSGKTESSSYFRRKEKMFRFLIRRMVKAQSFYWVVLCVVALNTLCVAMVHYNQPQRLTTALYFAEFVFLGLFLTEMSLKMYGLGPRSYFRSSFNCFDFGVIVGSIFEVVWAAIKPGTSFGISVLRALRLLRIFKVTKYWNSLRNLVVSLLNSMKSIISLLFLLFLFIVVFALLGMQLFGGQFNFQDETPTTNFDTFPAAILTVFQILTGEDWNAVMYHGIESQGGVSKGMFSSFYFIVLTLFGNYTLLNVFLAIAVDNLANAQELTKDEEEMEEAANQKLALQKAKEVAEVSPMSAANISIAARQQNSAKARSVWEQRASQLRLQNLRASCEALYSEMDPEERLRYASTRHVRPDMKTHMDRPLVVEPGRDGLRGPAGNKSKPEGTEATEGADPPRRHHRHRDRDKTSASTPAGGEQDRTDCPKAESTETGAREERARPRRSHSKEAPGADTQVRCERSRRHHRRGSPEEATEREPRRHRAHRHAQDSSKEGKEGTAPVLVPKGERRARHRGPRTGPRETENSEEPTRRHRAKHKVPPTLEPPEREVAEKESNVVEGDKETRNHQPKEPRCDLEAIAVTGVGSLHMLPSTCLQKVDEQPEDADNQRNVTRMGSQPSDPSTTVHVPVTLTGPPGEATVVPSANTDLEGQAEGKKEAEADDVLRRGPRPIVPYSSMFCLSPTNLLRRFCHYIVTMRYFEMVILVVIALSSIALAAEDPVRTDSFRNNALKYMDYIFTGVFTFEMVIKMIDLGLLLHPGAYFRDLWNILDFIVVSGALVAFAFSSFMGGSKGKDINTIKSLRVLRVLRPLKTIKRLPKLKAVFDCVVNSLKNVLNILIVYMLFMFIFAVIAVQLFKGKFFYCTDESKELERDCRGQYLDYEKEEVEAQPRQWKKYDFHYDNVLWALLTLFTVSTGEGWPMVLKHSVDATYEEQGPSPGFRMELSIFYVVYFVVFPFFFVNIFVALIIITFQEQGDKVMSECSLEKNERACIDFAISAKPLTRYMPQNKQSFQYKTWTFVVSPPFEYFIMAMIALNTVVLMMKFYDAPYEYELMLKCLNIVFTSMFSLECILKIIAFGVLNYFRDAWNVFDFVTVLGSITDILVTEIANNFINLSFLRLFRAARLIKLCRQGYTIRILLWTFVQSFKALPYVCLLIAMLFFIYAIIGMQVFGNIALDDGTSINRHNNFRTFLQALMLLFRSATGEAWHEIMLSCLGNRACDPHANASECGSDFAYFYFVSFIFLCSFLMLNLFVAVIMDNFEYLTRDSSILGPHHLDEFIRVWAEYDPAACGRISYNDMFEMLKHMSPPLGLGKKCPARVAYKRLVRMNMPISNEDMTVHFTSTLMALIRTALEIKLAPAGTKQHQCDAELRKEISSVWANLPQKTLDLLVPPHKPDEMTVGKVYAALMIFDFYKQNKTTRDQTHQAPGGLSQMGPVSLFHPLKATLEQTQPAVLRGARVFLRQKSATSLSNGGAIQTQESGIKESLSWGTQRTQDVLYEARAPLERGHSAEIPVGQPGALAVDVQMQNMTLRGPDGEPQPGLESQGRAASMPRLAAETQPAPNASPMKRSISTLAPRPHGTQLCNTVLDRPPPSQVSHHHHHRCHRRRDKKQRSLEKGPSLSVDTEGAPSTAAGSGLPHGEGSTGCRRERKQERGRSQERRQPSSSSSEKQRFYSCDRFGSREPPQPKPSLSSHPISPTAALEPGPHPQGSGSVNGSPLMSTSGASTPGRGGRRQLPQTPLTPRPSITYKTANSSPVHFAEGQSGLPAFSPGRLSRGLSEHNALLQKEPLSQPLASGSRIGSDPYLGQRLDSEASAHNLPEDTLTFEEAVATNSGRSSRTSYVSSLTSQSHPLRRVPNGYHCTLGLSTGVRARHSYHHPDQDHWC

NCC1(CC(=O)O)CCCCC1 [gabapentin]
block of CaV2.2 currents after acute treatments [1]: ineffective in blocking currents
peak effect, reversal of hypersensitivity ([2]; intrathecal, von Frey on incised paw, 60 minutes after injection): ~ 19%

CN1CC[C@]23c4c5ccc(O)c4O[C@H]2[C@@H](O)C=C[C@H]3[C@H]1C5 [morphine]
conditioned place preference [3]: positive condition place preference

CCCCCCCCCCCCCC(=O)NCC(=O)N[C@@H](Cc1ccc(O)cc1)C(=O)NCC(=O)N[C@@H](CCCNC(=N)N)C(=O)N[C@@H](CCCCN)C(=O)N[C@@H](CCCCN)C(=O)N[C@@H](CCCNC(=N)N)C(=O)N[C@@H](CCCNC(=N)N)C(=O)N[C@@H](CCC(N)=O)C(=O)N[C@@H](CCCNC(=N)N)C(=O)N[C@@H](CCCNC(=N)N)C(=O)N[C@@H](CCCNC(=N)N)C(=O)N[C@@H](C)C(=O)N[C@@H](CCCNC(=N)N)C(=O)N[C@@H](CO)C(=O)N[C@@H](CCCNC(=N)N)C(=O)N[C@@H](CC(C)C)C(=O)N[C@@H](C)C(=O)N[C@@H](CCC(=O)O)C(=O)N[C@@H](CC(C)C)C(=O)N[C@@H](CCCNC(=N)N)C(=O)NCC(=O)N[C@H](C(=O)N1CCC[C@H]1C(=O)N[C@@H](CCCNC(=N)N)C(=O)NCC(=O)N[C@@H](CC(C)C)C(=O)O)C(C)C [myr-tat-CBD3] (Myristoyl-GYGRKKRRQRRRARSRLAELRGVPRGL-OH; C-terminus assumed)
extent of CRMP2 dimer or tetramer (CRMP2): does not alter
expression of phosphorylated CRMP2 at sites 522, 509/514, 555 (CRMP2 phosphorylation): no changes
effect on Na+ currents [4]: did not affect
time for which maintenance of thermal and tactile hypersensitivity was blocked ([5]; 20 μg/5 μL i.t., 24 hours after incision, n = 5): at least 4 hours
withdrawal threshold (tactile) ([5]; at 5 hours after i.t. injection, 20 μg/5 μL): ~ 11 g
duration of reversal of thermal hypersensitivity ([5]; spinal administration after surgery): ~ 4 hours
number of action potentials (APs) [6]: significantly decreased
carrageenan-induced thermal hypersensitivity vs vehicle [7]: significantly attenuated
Manders overlap coefficient (MOC), CaV2.2 with CRMP2 (CaV2.2): 0.65
Pearson correlation coefficient (PCC), CaV2.2 with CRMP2 (CaV2.2): 0.60
effect on Ca2+ currents, acute application ([8]; acute application (5–30 minutes), data not shown): unable to inhibit currents
inhibition of Ca2+ currents ([8]; chronic application (~24 hours), 20 μM overnight, n = 14 to 16 cells): ~ 40%
activation of Ca2+ currents ([8]; chronic application, 20 μM, Boltzmann fits): no changes

CC(C)C[C@H](NC(=O)CNC(=O)[C@H](CCCNC(=N)N)NC(=O)[C@@H]1CCCN1C(=O)[C@@H](NC(=O)CNC(=O)[C@H](CCCNC(=N)N)NC(=O)[C@H](CC(C)C)NC(=O)[C@H](CCC(=O)O)NC(=O)[C@H](C)NC(=O)[C@H](CC(C)C)NC(=O)[C@H](CCCNC(=N)N)NC(=O)[C@H](CO)NC(=O)[C@H](CCCNC(=N)N)NC(=O)[C@H](C)NC(=O)[C@H](CCCNC(=N)N)NC(=O)[C@H](CCCNC(=N)N)NC(=O)[C@H](CCCNC(=N)N)NC(=O)[C@H](CCC(N)=O)NC(=O)[C@H](CCCNC(=N)N)NC(=O)[C@H](CCCNC(=N)N)NC(=O)[C@H](CCCCN)NC(=O)[C@H](CCCCN)NC(=O)[C@H](CCCNC(=N)N)NC(=O)CNC(=O)[C@@H](N)Cc1ccc(O)cc1)C(C)C)C(=O)O [tat-CBD3] (H-YGRKKRRQRRRARSRLAELRGVPRGL-OH)
average time on rotarod over the course of 300 minutes (Rotarod performance test): 180 ± 0 s

myr-tat-CBD3 (peptide)
percent inhibition of CaV2.2-CRMP2 binding at 10 μM [9]: > 81%

ω-conotoxin MVIIA
duration of reduced thermal hypersensitivity and mechanical allodynia ([2]; in vivo): 2 to 4 h
time of maximal effect ([2]; in vivo): 2 h
